# Experimental data published in the EternaBench riboswitch data.
# System: MS2 coat protein
# Test: apparent Kd, MS2 coat protein; higher = weaker binding; RNA-MaP array; FMN 200 µM where present
# Procedure, shortened: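 Stalled E. coli RNA polymerase transcribed the designs on Illumina sequencing-chip clusters. SNAP-549-labelled MS2 coat protein was titrated from 0.7 or 1.5 nM, doubling to 3 µM, without and then with constant ligand, in 100 mM Tris-HCl pH 7.5, 80 mM KCl, 4 mM MgCl2, BSA, DTT, yeast tRNA and Tween-20. Per-cluster binding curves were fitted to green signal normalised to red-channel RNA signal and control-cluster median Fmax. The apparent Kd is the median of the filtered fits.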
# [1] = designed as: ON switch for flavin mononucleotide, no ligand
# [2] = ligand present: flavin mononucleotide, designed as: ON switch for flavin mononucleotide
# [3] = designed as: OFF switch for flavin mononucleotide, no ligand
# [4] = ligand present: flavin mononucleotide, designed as: OFF switch for flavin mononucleotide
Sequence,apparent Kd [1] [nM],apparent Kd [2] [nM],apparent Kd [3] [nM],apparent Kd [4] [nM]
GAGUUUACGUUUGUCACUUUGCGAGAGGAUAUGGAAAACUUGACAUGAGGAUCACCCAUGUUUUAUCAGAAGGCUCGAGUACGA,10.2,6.09,–,–
CGCACUGAUAGAGGAUAUGUUUAACAUGAGGAUCACCCAUGUGUACAAGUAUCAAUAUUUAUGUAACAGAAGGCUAUUAGUGCG,–,–,5.77,5.47
GCGAAGAUAGCAGGAUAUAUGUUUCCUACAUGAGGAUCACCCAUGUAGGUGAUCAGCCGAGAAAAGUAGAAGGGCUAUCUUUGC,16.5,13.7,–,–
GCUGGACAUGAGGAUCACCCAUGUGAGGAUAUCGGCUGGUACGUGUUGGCUGGCAUCUCGAGAAGGCACAUAGU,–,–,32.8,42.4
UGUGCAGAAGGAUAUGCGUAAUGGCCGUGAGGCCUAGAUCUACAUGAGGAUCACCCAUGUAGAAGGUCUGUACU,–,–,16.6,16.4
GGACGGUUUGUCAGGAUAUGCUCUACCUCGGUAGAGCAGAAGGGACAUGAGGAUCACCCAUGUGAAAACUGUUC,–,–,22.8,25.2
UUGGUUGUCGUAGGAUAUGUAGGAUAUUCCUACAUGAGGAUCACCCAUGUUCGCAUGGAAGAAGGACAGAAGGACGAUGACCAG,1240,9.67,–,–
UUAGCAUACCGAGGAUAUUCAUAUAAUAAAUAAACAUGAGGAUCACCCAUGUGGCGAAAGCCUAGGGAGAAGGCGGAAUGCUAU,197,24.6,–,–
AUCAGCUCGUCAGGAUAUACGUCACUCCGUCAGCAGUGUGGUAAGAUCACAUGAGGAUCACCCAUGUAGAAGGGACGAGCUGAU,–,–,29.5,253
CCUCUACAUGAGGAUCACCCAUGUGAGGAUAUCUCGGAGCAGCCACUUAAAGCACUCCAGAGAAGGCACGUGUA,–,–,15.3,22.8
AAUAAACUCACAGGAUAUAGCAUAGGCCGCGUGAACUUACAGGCGACUAUGCUAGAAGGGUGACCACAUGAGGAUCACCCAUGU,851,141,–,–
ACUGGUCGAGGAUAUACAUUCGUGCUUCGGCACGUAAGAUCACAUGAGGAUCACCCAUGUAGAAGGCGACCAGU,–,–,104,732
GGACGGUUCGUCAGGAUAUGCUCUACCUCGGUAGAGCAGAAGGGACAUGAGGAUCACCCAUGUGAGAACUGUUC,–,–,18.4,17.3
UGGAUCAUGGGAGGAUAUCCUCAAGAGACAUGAGGAUCACCCAUGUAUUAUAAGCCUAAUGGCAUGGAGAAGGCCCAUGAUCCU,377,54,–,–
GGAAAGUGAGGAUAUGGUAAUUUAAUUAUUAAUUAAUUAAUCCAGAAGGCACAUGAGGAUCACCCAUGUAAAUG,–,–,35.9,61.5
CAAACAACACAGAAGGCCACGAAGUCCAUGGGUGGAGGAUAUGUGUUAGCUCUGACAUGAGGAUCACCCAUGUCUACGUGAGCU,5.5,5.27,–,–
UCAGGCUUCGAGAAGGACAUGAGGAUCACCCAUGUGCGUGUGAAGCAGCCGUGAGGCUGCAUCAUGUAGGAUAUCGGAGUCUGG,–,–,74,583
CCGACCUUGGCAGGAUAUAGACUCGAAGUUGAUCCCGCCGAUGGAGACAUGAGGAUCACCCAUGUCUAGAAGGGCCAGUCGAAA,–,–,14.3,46.1
CGCUGUCACGCAGGAUAUGCAUUGGAUUCCAAUGCAGAAGGGCGAUUACAUGAGGAUCACCCAUGUGUUGACAGUGAAGAAGAG,1250,76.3,–,–
AGUAGAUCAGGAUAUACGUAAAUGGUAAUUAUGUAACUUCAACAUGAGGAUCACCCAUGUAGAAGGGAUCUACA,–,–,14.6,15.1
UGUUGUAUUACAGGAUAUCUAGUAUUUUUUUUUAGAGAAGGGUAUUCACAUGAGGAUCACCCAUGUAUAUACGAGGAAGUUGUG,67.1,71.1,–,–
UGCAUGCUAGGAUAUACGGGACAUUAGGGUUCGUUGUAUGGACAUGAGGAUCACCCAUGUAGAAGGAGCGUGCU,–,–,27.4,112
GCAGGUUAAGUCAGGAUAUACCUAUGGAUACAUAGGUAGAAGGGACAUGAGGAUCACCCAUGUGCCUCGCCUGC,–,–,17.7,69.3
UCAAGUAUGUAGGAUAUCGAUGUCUUCGGACAUCGAGAAGGACGUACAUGAGGAUCACCCAUGUAACUUGCAUG,–,–,60.5,37.4
GUAGCUACUUUUAUACAUGAGGAUCACCCAUGUUACUUGGGUAAGGAUAUUGAUGUUAUGAUUAUCAAGAAGGUACUAUGCUAC,136,30,–,–
UGCCUGAGUCGAGGAUAUUAUGGAUCCUUUAAUACAUGAGGAUCACCCAUGUAAUUAAUUAUACAUGAGAAGGCGACUCAGGCU,88.8,12.5,–,–
AAUUAACUCACAGGAUAUAGCAGAGGUCGAGUAAACUUACAGGCGACGAGGCUAGAAGGGUGACCACAUGAGGAUCACCCAUGU,733,131,–,–
